Assay outcomes: PubChem BioAssay, several laboratories
MrgX1 PAM – positive allosteric modulators of MrgX1, primary screen, HEK293 cells, Fluo-4 calcium flux | Mas-related G-protein coupled receptor member X1 (Homo sapiens), Q96LB2 | FDSS; hits give high values | B-score at 10 µM | actives 0.63% (n = 310,000) | AID 588675, 2011;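 active means plate-corrected calcium response at least 3 library SD above typical, normal starting fluorescence, not activating the receptor alone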;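 further: compound read alongside a low EC10 to EC30 dose of BAM8-22 agonist; peak minus trough fluorescence over baseline measured at the second addition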
MrgX1 antagonist – antagonists of human MrgX1 receptor, primary screen, HEK293 cells, Fluo-4 calcium flux; Mas-related G-protein coupled receptor member X1 (Homo sapiens), Q96LB2; BAM8-22 antagonism; hits give low values; B-score at 10 µM; actives 1.3% (n = 310,000); AID 588676, 2011;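 active means calcium-response B-score plate-corrected more than 3 library SD below zero, starting fluorescence within 5 deviations, no agonist response on first addition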;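 further: peak minus trough fluorescence over baseline after final BAM8-22 challenge near maximal dose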
MrgX1 agonist – agonists of human MrgX1 receptor, primary screen, HEK293 cells, Fluo-4 calcium flux. Mas-related G-protein coupled receptor member X1 (Homo sapiens), Q96LB2. Fluo-4 calcium fluorescence, agonist mode; hits give high values. B-score at 10 µM. actives 0.44% (n = 310,000);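 active means calcium response B-score plate-corrected fluorescence ratio at least 3 library SD, with starting fluorescence B-score inside 5 SD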
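Material: HEK293 cells stably expressing human MrgX1 receptor | Quantity: 15,000 cells per well | Times: Cells plated overnight, dye loaded 0.5 h 37 °C, 0.5 h room temperature | Measured by: Kinetic Fluo-4 NW fluorescence of intracellular calcium | Control set: Positive and negative controls per plate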
PHOSPHO1 inh – PubChem AID 1565 | recombinant PHOSPHO1, absorbance phosphatase assay | inhibition, % at 13.3 µM | actives 1.1% (n = 290,000) | Phosphoethanolamine/phosphocholine phosphatase (Homo sapiens), Q8TCT1; in the data active means inhibition above about 60%
Target sequence (Q8TCT1 whole entry, looked up): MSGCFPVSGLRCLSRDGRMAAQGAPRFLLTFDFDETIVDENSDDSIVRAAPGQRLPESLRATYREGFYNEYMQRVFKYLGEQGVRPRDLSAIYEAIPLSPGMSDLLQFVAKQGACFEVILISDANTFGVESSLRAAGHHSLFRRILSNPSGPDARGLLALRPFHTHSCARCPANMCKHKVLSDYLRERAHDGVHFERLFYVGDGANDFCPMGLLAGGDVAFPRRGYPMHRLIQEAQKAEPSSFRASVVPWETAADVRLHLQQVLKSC
RGS4 act – RGS4 potentiators or activators, primary screen, cell-based, HEK293 M3R inducible RGS4, calcium flux; carbachol calcium flux Fluo4; hits give low values; B-score at 10 µM; actives 0.92% (n = 310,000); AID 463111, 2010;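 active means B-score of the integrated calcium signal more than 4 SD below the library mean, with starting fluorescence not abnormally high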;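 further: negative B-score means reduced calcium response which marks RGS4 activation or potentiation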
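test system = HEK293 cells with stable M3R and inducible RGS4 | schedule = recording 10 s baseline at 1 Hz, 100 s post-agonist | technique = Fluo4-AM (2 µM) calcium-flux fluorescence, kinetic read | measure = Agonist-evoked peak-minus-minimum fluorescence over baseline, integrated ratio, B score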
RGS4 inh – RGS4 inhibitors, primary screen, cell-based, HEK293 M3R inducible RGS4, calcium flux | Fluo-4 calcium flux; hits give high values; triggered by carbachol at its EC20 | B-score at 10 µM | actives 0.45% (n = 310,000);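 active means B-score, a plate-corrected calcium signal, over three deviations above library mean, with baseline fluorescence within five deviations of library mean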;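 further: RGS4 expression induced by doxycycline in cells with stable M3 receptor; B-score is computed from the integrated fluorescence ratio over baseline after carbachol; higher B-score means a larger calcium signal and so more RGS4 inhibition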
Target sequence (P49798 whole entry, looked up): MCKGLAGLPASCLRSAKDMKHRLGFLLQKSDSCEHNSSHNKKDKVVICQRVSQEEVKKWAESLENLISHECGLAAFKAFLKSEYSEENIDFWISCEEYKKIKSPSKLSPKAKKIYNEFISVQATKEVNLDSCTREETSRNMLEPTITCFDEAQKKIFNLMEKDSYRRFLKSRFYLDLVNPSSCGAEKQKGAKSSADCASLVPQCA
* marks the source's active call; other numbers are inactive results. In the library only some 4.5% were active in any assay of this set; here they are far more common.

What do the screens show for `CCCCn1nc(C(=O)NNC(=O)c2ccncc2)c2ccccc2c1=O`?
MrgX1 PAM: inactive; MrgX1 antagonist: inactive; MrgX1 agonist: inactive; PHOSPHO1 inh: 25; RGS4 act: inactive; RGS4 inh: inactive

What do the screens show for `COc1cccc(/C=N/NC(=O)c2cc3cc([N+](=O)[O-])ccc3s2)c1O`?
MrgX1 PAM: inactive; MrgX1 antagonist: inactive; MrgX1 agonist: inactive; PHOSPHO1 inh: 83*; RGS4 act: inactive; RGS4 inh: inactive

Results for COc1ccc(N(CC(=O)N/N=C/c2ccco2)S(=O)(=O)c2ccccc2)cc1 ?
MrgX1 PAM: inactive; MrgX1 antagonist: inactive; MrgX1 agonist: inactive; PHOSPHO1 inh: -10; RGS4 act: inactive; RGS4 inh: inactive

What do the screens show for `CN(C)CCCN(C(=O)CCSc1ccccc1)c1nc2cc3c(cc2s1)OCO3`?
MrgX1 PAM: inactive; MrgX1 antagonist: inactive; MrgX1 agonist: inactive; PHOSPHO1 inh: 23; RGS4 act: inactive; RGS4 inh: inactive

What do the screens show for `COc1ccc(NC(=S)N(CCCN2CCCC2)Cc2ccco2)cc1`?
MrgX1 PAM: inactive; MrgX1 antagonist: inactive; MrgX1 agonist: inactive; PHOSPHO1 inh: -10; RGS4 act: inactive; RGS4 inh: inactive

How did O=C(O)CCN1C(=O)/C(=C/c2ccc(-c3nc4ccccc4s3)o2)SC1=S do in these assays?
MrgX1 PAM: inactive; MrgX1 antagonist: inactive; MrgX1 agonist: inactive; PHOSPHO1 inh: 101*; RGS4 act: inactive; RGS4 inh: inactive

Results for Cc1ccc(C2C(C#N)=C(N)SC(N)=C2C#N)o1 ?
MrgX1 PAM: inactive; MrgX1 antagonist: -7.3*; MrgX1 agonist: inactive; PHOSPHO1 inh: 102*; RGS4 act: inactive; RGS4 inh: inactive

How did O=c1[nH]c(-c2ccc(F)cc2)nc2c1sc(=S)n2-c1ccccc1 do in these assays?
MrgX1 PAM: inactive; MrgX1 antagonist: inactive; MrgX1 agonist: inactive; PHOSPHO1 inh: -7; RGS4 act: inactive; RGS4 inh: inactive

How did Cc1sc2ncn(CCC(=O)O)c(=O)c2c1C do in these assays?
MrgX1 PAM: inactive; MrgX1 antagonist: inactive; MrgX1 agonist: inactive; PHOSPHO1 inh: -8; RGS4 act: inactive; RGS4 inh: inactive

Results for O=C(CSc1ccc(F)cc1)Nc1ccc(C2SCCS2)cc1 ?
MrgX1 PAM: inactive; MrgX1 antagonist: inactive; MrgX1 agonist: inactive; PHOSPHO1 inh: 27; RGS4 act: inactive; RGS4 inh: inactive

Results for CCN(Cc1ccccc1)c1ccc(/C=N/N=C(N)N)cc1 ?
MrgX1 PAM: inactive; MrgX1 antagonist: -5.5*; MrgX1 agonist: inactive; PHOSPHO1 inh: 0; RGS4 act: inactive; RGS4 inh: inactive

How did OC(CNC1CCCCC1)COCCOc1ccc(Br)cc1 (stereo not drawn) do in these assays?
MrgX1 PAM: inactive; MrgX1 antagonist: -9.2*; MrgX1 agonist: inactive; PHOSPHO1 inh: -2; RGS4 act: inactive; RGS4 inh: inactive

What do the screens show for `CCN=c1scc(-c2ccco2)n1/N=C/c1ccc(O)cc1`?
MrgX1 PAM: inactive; MrgX1 antagonist: inactive; MrgX1 agonist: inactive; PHOSPHO1 inh: 80*; RGS4 act: inactive; RGS4 inh: inactive

How did COc1ccc(C=O)cc1Cn1cnc2c(cnn2C)c1=O do in these assays?
MrgX1 PAM: inactive; MrgX1 antagonist: inactive; MrgX1 agonist: inactive; PHOSPHO1 inh: 22; RGS4 act: inactive; RGS4 inh: inactive

How did N#Cc1c(NC(=O)CSc2ncccn2)oc(-c2ccccc2)c1-c1ccccc1 do in these assays?
MrgX1 PAM: inactive; MrgX1 antagonist: inactive; MrgX1 agonist: inactive; RGS4 act: inactive; RGS4 inh: inactive

How did CC(=O)C(Sc1nn(C)c(=S)s1)C(=O)Nc1ccccc1 (stereo not drawn) do in these assays?
MrgX1 PAM: inactive; MrgX1 antagonist: inactive; MrgX1 agonist: inactive; PHOSPHO1 inh: 98*; RGS4 act: inactive; RGS4 inh: inactive

What do the screens show for `COc1ccccc1N(CC(=O)NCCSCc1ccc(C)cc1)S(=O)(=O)c1ccccc1`?
MrgX1 PAM: inactive; MrgX1 antagonist: inactive; MrgX1 agonist: inactive; PHOSPHO1 inh: 28; RGS4 act: -10*; RGS4 inh: inactive

How did Oc1ccc(/C=N/Nc2cccc3cccnc23)c(O)c1 do in these assays?
MrgX1 PAM: inactive; MrgX1 antagonist: inactive; MrgX1 agonist: inactive; PHOSPHO1 inh: -17; RGS4 act: inactive; RGS4 inh: inactive

Results for CNC(=S)NC1(C)CCS(=O)(=O)C1 (stereo not drawn) ?
MrgX1 PAM: inactive; MrgX1 antagonist: inactive; MrgX1 agonist: inactive; PHOSPHO1 inh: 36; RGS4 act: inactive; RGS4 inh: inactive

How did CCN1CCN(C(=S)c2ccc(Cl)cc2)CC1 do in these assays?
MrgX1 PAM: inactive; MrgX1 antagonist: inactive; MrgX1 agonist: inactive; PHOSPHO1 inh: 94*; RGS4 act: inactive; RGS4 inh: inactive

How did COc1ccc(-n2nc(C(=O)NCC(=O)N3CCCCC3)c3ccccc3c2=O)cc1 do in these assays?
MrgX1 PAM: inactive; MrgX1 antagonist: inactive; MrgX1 agonist: inactive; PHOSPHO1 inh: 39; RGS4 act: inactive; RGS4 inh: inactive

What do the screens show for `CC1=NN(Cc2ccccc2)C(=O)C1`?
MrgX1 PAM: inactive; MrgX1 antagonist: inactive; MrgX1 agonist: inactive; PHOSPHO1 inh: -18; RGS4 act: inactive; RGS4 inh: inactive

What do the screens show for `O=C(NC(=S)Nc1ccc2cn[nH]c2c1)c1ccccc1`?
MrgX1 PAM: inactive; MrgX1 antagonist: inactive; MrgX1 agonist: inactive; PHOSPHO1 inh: -38; RGS4 act: inactive; RGS4 inh: inactive

Results for CCOC(=O)C1CC(c2ccc(Cl)cc2)=NNC1=O (stereo not drawn) ?
MrgX1 PAM: inactive; MrgX1 antagonist: inactive; MrgX1 agonist: inactive; PHOSPHO1 inh: 61*; RGS4 act: inactive; RGS4 inh: inactive

How did COc1c(C)cc(C(=O)C2CCCN(Cc3cccc4nccnc34)C2)cc1C (stereo not drawn) do in these assays?
MrgX1 PAM: inactive; MrgX1 antagonist: inactive; MrgX1 agonist: inactive; PHOSPHO1 inh: 35; RGS4 act: inactive; RGS4 inh: inactive

How did COC1=C/C(=C/c2c(N)n3nc(CC(=O)N4CCCC4)sc3nc2=O)C=CC1=O do in these assays?
MrgX1 PAM: inactive; MrgX1 antagonist: -5.9*; MrgX1 agonist: inactive; PHOSPHO1 inh: 24; RGS4 act: inactive; RGS4 inh: inactive

How did Oc1ccccc1-c1cc(-c2ccco2)[nH]n1 do in these assays?
MrgX1 PAM: inactive; MrgX1 antagonist: inactive; MrgX1 agonist: inactive; PHOSPHO1 inh: 73*; RGS4 act: inactive; RGS4 inh: inactive
